Screening results as filed in PubChem.
Compounds with a hit are over-represented: about 4.5% of the library has one in this group of screens.
TAAR1 ag: agonists of human TAAR1. Q96RJ0. CHO RD-HGA16 TAAR1, Fluo-8 calcium fluorescence; vehicle wells 0%, saturating PEA agonist 100%. activation, % at 3 µM. actives 0.99% (n = 360,000). AID 624467;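 active = activation above the mean activation of all test compounds in the run plus 3 SD, cut at about 38% in these data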
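Test system: RD-HGA16 (CHO) cells co-expressing Gα16 and hTAAR1; dosing: one-point dosing at 3 µM (nominal); timing: 17-24 h seeding, 75 min 37 °C dye, 30 min RT; signal: kinetic Fluo-8 calcium fluorescence; read-out basis: % activation relative to PEA EC100 response; controls: DMSO and PEA EC100; replicates: n 1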
TAAR1 antagonist: antagonists of human TAAR1; CHO RD-HGA16 TAAR1, Fluo-8 calcium fluorescence, antagonist; actives 1.5% (n = 360,000); AID 624466; inhibition, % at 3 µM;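 active = inhibition above a per-plate cutoff, the mean inhibition of test compounds on that plate plus 3 SD, cut at about 49% in these data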;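 also: 0% = DMSO plus EC80 beta-PEA response and 100% = DMSO alone without agonist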
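System: RD-HGA16 CHO cells with stable hTAAR1 and Gα16 | Probe or stimulus: EC80 β-phenethylamine stimulus | Dosing: 3 µM, single point | Times: Dye loading 75 min at 37 °C, then 30 min room temperature | Measured by: Fluo-8 calcium-sensitive fluorescence | Read-out basis: % inhibition of agonist calcium response | Replicates: n of 1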
OX1R antag-1: OX1R (human) antagonism. actives 1.8% (n = 330,000). O43613. OX1R-expressing cells, FRET antagonist read-out. inhibition, % at 6.6 µM; in the data active = inhibition mostly above about 38%, no sharp cut-off; inactive = mostly below about 40%;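 also: 0% = agonist challenge alone and 100% = reference antagonist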
GPR7 antag: human neuropeptides B/W receptor 1 antagonism; inhibition, % at 4.4 µM; AID 1861; GPR7-expressing cells, fluorescence antagonist assay; actives 1.1% (n = 290,000); in the data active = inhibition above about 16%, passing the limit was not always enough;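 also: cells stimulated with the agonist NPW; 0% = agonist with vehicle and 100% = vehicle without agonist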
Target sequence (P48145 whole entry, looked up): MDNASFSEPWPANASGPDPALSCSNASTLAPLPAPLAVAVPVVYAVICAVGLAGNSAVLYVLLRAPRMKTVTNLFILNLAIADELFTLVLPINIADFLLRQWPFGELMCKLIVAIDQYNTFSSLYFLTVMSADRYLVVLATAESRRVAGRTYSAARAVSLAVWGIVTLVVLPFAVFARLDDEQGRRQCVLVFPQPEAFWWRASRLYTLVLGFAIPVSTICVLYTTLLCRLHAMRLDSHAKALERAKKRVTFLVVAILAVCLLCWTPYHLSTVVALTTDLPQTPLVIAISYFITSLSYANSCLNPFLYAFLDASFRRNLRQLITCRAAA
OX1R antag-2: blocks the human orexin 1 receptor; O43613; CHO/OX1R cells, Fluo-8 calcium fluorescence, orexin A; inhibition, % at 5 µM; actives 0.43% (n = 330,000);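 active = inhibition above its plate's threshold, mean inhibition of all tested compounds on the plate plus 3 SD, cut at about 37% in these data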;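 also: 0% = orexin A challenge wells and 100% = SB-334867-A antagonist wells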
CHO parental Ca: signal in parental CHO cells, OX1R antagonist counter-screen | inhibition, % at 5.6 µM | parental CHO-K1, ATP-induced calcium, Fluo-8 fluorescence | actives 0.63% (n = 330,000);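 active = inhibition above that plate's mean sample inhibition plus 3 SD, cut at about 26% in these data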;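 also: 0% = ATP-challenged DMSO wells and 100% = DMSO wells without ATP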
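material = parental CHO cells | also added = ATP as calcium-mobilizing challenge | dosing = single point at 5.6 µM | detection = intracellular calcium via Fluo-8 no-wash fluorescent dye | read-out = % inhibition | benchmarks = low control ATP plus DMSO, high control DMSO only | repeats = one well per compound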
Numbers without * were called inactive; · = not tested or not shown.

SMILES	TAAR1 ag	TAAR1 antagonist	OX1R antag-1	GPR7 antag	OX1R antag-2	CHO parental Ca
O=C(NCCc1ccc(F)cc1)C(=O)NCC1CCCN1S(=O)(=O)c1cccs1 (centres undefined)	33	61*	69*	·	16	-20
CC1CCN(S(=O)(=O)c2ccc([N+](=O)[O-])cc2)CC1	0	-12	30	-6	-13	1
COc1ccc(S(=O)(=O)N(CC(=O)O)c2ccccn2)cc1	6	-4	15	-2	-6	-6
Cc1ccccc1N(C(=O)c1snc(C(N)=O)c1N)C(C(=O)NC1CCCC1)c1ccco1 (centres undefined)	5	6	·	-19	·	·
O=C(/C=C/c1ccccc1[N+](=O)[O-])c1ccccc1Br	-1	12	19	-1	6	-1
Cn1[nH]c(C(F)(F)F)c(C=NCc2ccc(Cl)cc2)c1=O	21	2	6	-2	-9	4
COc1ccc(C(=O)/C=C2\Sc3ccccc3N2C)cc1	9	-16	34	4	-5	-18
CCC(=O)OCCNc1cc(Sc2nc3ccccc3s2)c2nonc2c1[N+](=O)[O-]	9	14	52*	2	60*	61*
FC(F)(F)c1nc2cc3nc4ccccc4[nH]c3cc2n1	3	-2	54*	-12	-9	-8
CN(CC(O)Cn1c2ccccc2c2ccccc21)S(C)(=O)=O (centres undefined)	6	1	-5	0	7	-3
CCn1cc(C(=O)O)c(=O)c2cc(F)c(N3CCN(C(=S)NC(=O)c4ccccc4Br)CC3)cc21	0	16	6	-9	-12	-16
COc1ccc(C(=O)Nc2ccccc2C(=O)NC(Cc2c[nH]c3ccccc23)C(=O)O)cc1 (centres undefined)	5	-8	68*	-12	21	-2
Cc1noc(C)c1S(=O)(=O)Nc1ccc(C(=O)N2CCN(c3cccc(Cl)c3)CC2)cc1	9	38	26	-10	56*	33*
COCCNC(=O)CN(c1cc(C(F)(F)F)ccc1Cl)S(C)(=O)=O	13	-14	21	19*	-4	-6
CC1(C)Cc2c(cnn2-c2ccccc2)C(NC(=O)CCCn2cncn2)C1 (centres undefined)	0	-8	·	-5	·	·
CC(/C=N/NC(=O)c1nnn(-c2nonc2N)c1CN1CCCCC1)c1ccccc1 (centres undefined)	-1	-21	11	·	-19	-16
COc1ccccc1CCNC(=O)C(=O)NCC1OCCN1S(=O)(=O)c1ccc2c(c1)OCCO2 (centres undefined)	39*	0	31	-8	-2	-3
CN(Cc1cccs1)C(=O)Cn1cnc2cc([N+](=O)[O-])ccc2c1=O	6	3	40*	-8	-17	-2
NC(=O)c1c(N)[nH]c(C(=O)c2ccccc2)c1-c1ccccc1Cl	9	19	·	·	·	·
Cc1nc(SCc2nc3ccc(F)cc3[nH]2)c2oc3ccccc3c2n1	13	38	33	·	-29	-29
COCCCNC(=S)N1CCN(c2nc(-c3ccc(Cl)cc3)cs2)CC1	4	62*	·	·	·	·
Cc1noc(C)c1COc1cccc(C(=O)OC(C)C(=O)Nc2ccc3c(c2)OCO3)c1 (centres undefined)	12	13	13	19*	-16	-2
O=C(Nc1ccc2c(c1)OCO2)c1cnn2c1NC(c1ccco1)CC2C(F)(F)F (centres undefined)	7	-2	15	-9	-18	47*
CCOc1ncccc1C(=O)NCc1ccccc1F	-2	-28	31	-12	-19	-8
O=C(Nc1cccnc1)c1cc(-c2cc(Cl)ccc2O)n[nH]1	27	-14	67*	-1	-16	-18
CN(C)CCCNS(=O)(=O)c1ccc(-n2nnc3ccccc32)c([N+](=O)[O-])c1	-3	2	68*	2	-25	-20
O=C(CCCCC(=O)NN=Cc1ccccc1O)NN=Cc1ccccc1O	44*	54*	·	·	·	·
O=C(C1CCC1)N1CCc2cc(S(=O)(=O)NCCN3CCN(c4ccccc4F)CC3)ccc21	4	23	31	6	14	51*
COc1ccc(OC)c(S(=O)(=O)CC(=O)c2cc3ccccc3oc2=O)c1	6	4	·	·	·	·
